CHRM1 agonist – human M1 muscarinic receptor agonism; CHO-K1 hM1, Fluo-8 calcium fluorescence, agonist mode; 0% DMSO, 100% acetylcholine EC100; activation, % at 3 µM; actives 0.33% (n = 360,000); P11229;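 active = activation above the run's mean compound activation plus 3 SD, cut at about 16% in these data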;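 note: peak over basal fluorescence ratio within a 140 s kinetic read after compound addition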
M1 PAM – positive allosteric modulators of human M1 muscarinic receptor; CHO-K1 hM1, Fluo-8 calcium fluorescence, ACh EC20; 0% = ACh EC20, 100% = maximal ACh; activation, % at 3 µM; actives 0.088% (n = 360,000); AID 588819; P11229; in the data active = activation above about 19%, passing the limit was not always enough
TAAR1 agonist – human TAAR1 agonism | CHO RD-HGA16 TAAR1, Fluo-8 calcium fluorescence; vehicle wells 0%, saturating PEA agonist 100% | activation, % at 3 µM | actives 0.99% (n = 360,000);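 active = activation above the mean activation of all test compounds in the run plus 3 SD, cut at about 38% in these data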
Target sequence (Q96RJ0 whole entry, looked up): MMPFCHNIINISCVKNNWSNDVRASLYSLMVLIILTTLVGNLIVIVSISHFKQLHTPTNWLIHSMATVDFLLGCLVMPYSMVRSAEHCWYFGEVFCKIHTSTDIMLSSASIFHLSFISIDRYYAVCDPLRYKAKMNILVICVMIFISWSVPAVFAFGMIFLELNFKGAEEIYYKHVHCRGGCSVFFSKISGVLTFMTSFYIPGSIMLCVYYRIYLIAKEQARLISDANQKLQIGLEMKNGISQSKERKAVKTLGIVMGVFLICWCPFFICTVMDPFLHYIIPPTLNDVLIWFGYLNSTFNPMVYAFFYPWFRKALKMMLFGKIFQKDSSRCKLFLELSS
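Signal – calcium-sensitive Fluo-8 signal, excitation 470-495, emission 515-575 nm · System – RD-HGA16 (CHO) cells co-expressing Gα16 and hTAAR1 · Incubation – 17-24 h seeding, 75 min 37 °C dye, 30 min RT · Compound dosing – 3 µM single concentration · Repeats – no replicates (n 1)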
CHRM1 antagonist – human CHRM1 antagonism | P11229 | CHO-K1 hM1, Fluo-8 calcium fluorescence, ACh EC80 antagonist | inhibition, % at 3 µM | actives 1.3% (n = 360,000);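 active = percent inhibition above its own plate's cutoff, namely the mean of that plate's compound wells plus 3 SD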;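 note: peak over basal fluorescence ratio during 140 s after agonist addition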
TAAR1 antag – antagonists of human TAAR1; Q96RJ0; CHO RD-HGA16 TAAR1, Fluo-8 calcium fluorescence, antagonist; inhibition, % at 3 µM; actives 1.5% (n = 360,000); AID 624466;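 active = inhibition above a per-plate cutoff, the mean inhibition of test compounds on that plate plus 3 SD, cut at about 49% in these data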
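System: CHO RD-HGA16 cells bearing hTAAR1. Reagent: EC80 β-phenethylamine stimulus. Schedule: seeding 17-24 h prior, 75-min 37 °C, 30-min RT dye loading. Signal: Fluo-8 intracellular calcium dye fluorescence, real-time kinetic reads. Read-out: % inhibition from peak post-agonist over basal fluorescence ratio. Benchmarks: vehicle wells and EC80 agonist wells. Replicates: n of 1.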
Each line names hits and unclear results; the compound was inactive in the other large screens. Most compounds without a hit are left out; they make up all but 3.4% or so of the library.

CCOC(=O)C1(C)CCCN(C(=O)c2ccc(-c3ccccc3)cc2)C1 (stereo unspecified)	none
O=C(NC(=S)Nc1ccc(CN2CCCCC2)cc1)c1cccc(OCc2ccccc2)c1	CHRM1 antagonist 96
C[C@H](NC(=O)c1[nH]cnc1C(=O)N[C@@H](C)CO)c1ccccc1	none
S=C(NN=C1CCCCC1=NNC(=S)N1CCOCC1)N1CCOCC1	none (no result: CHRM1 agonist, M1 PAM, CHRM1 antagonist)
COc1ccc(-c2cc(NC(C)=O)c3ncc(-c4ccccc4)n3c2)cc1OC	none
Cc1cccc(OC2(c3ccccc3)OC(=O)c3ccccc32)c1C (stereo unspecified)	CHRM1 antagonist 36
COc1ccc2c(c1)CCN(C(=O)CCl)C2C1C(=O)CCCC1=O (stereo unspecified)	CHRM1 agonist 25.4
Cc1nn(-c2cccc(Cl)c2)nc1C(=O)Nc1cccc(C(=O)NC2CC2)c1	none
CCN(CC)CCn1nc(C)nc1-c1ccccc1O	none
Cc1cc(N2CCN(C(=O)OC(C)(C)C)C[C@@H]2C)ccc1N1CCN(Cc2ccccc2)[C@H](C)C1	none (no result: CHRM1 agonist, M1 PAM, CHRM1 antagonist)
CC(C)(C)C(=O)c1sc2nc(-c3cccs3)cc(C(F)(F)F)c2c1N	none
COc1ccc(OC)c(CNC(=O)C2CCC(=O)N(CCCN3CCCC3=O)C2)c1 (stereo unspecified)	none
CCCCN1CNC(=S)N(CCc2ccccc2)C1	none
C[C@@H](CO)NC(=O)c1[nH]cnc1C(=O)Nc1ccc(CNC(=O)OC(C)(C)C)cc1	none
COc1ccccc1N(C(C)=O)C1=C(Cl)C(=O)c2ccccc2C1=O	TAAR1 antag 56.5
Cn1c(C(=O)OCC(=O)NCc2cccs2)cc2sccc21	none
CC1CCCCN1CCNC(=O)c1ccc2c(c1)N(Cc1ccccc1F)C(=O)c1ccccc1S2=O (stereo unspecified)	CHRM1 antagonist 48
COc1ccc(CNC(=O)C2CCN(c3cc(C(=O)Nc4cccc(OC)c4)ccn3)CC2)cc1	TAAR1 antag 49.4
NC(=O)c1ccsc1NC(=O)COC(=O)Cc1ccccc1[N+](=O)[O-]	none
O=C(NCCc1cccs1)C1CC(c2cccc([N+](=O)[O-])c2)=NO1 (stereo unspecified)	TAAR1 antag 49
COCCNC(=O)c1cc2c(c(-c3cccc(-c4cc5ccccc5o4)c3)n1)[C@@H](CCO)N(S(=O)C(C)(C)C)C2 (stereo partly specified)	none
S=C1NCN(CCc2ccccc2)CN1Cc1ccccc1	none
COc1ccccc1CNC(=O)COc1ccccc1C(=O)c1cnn(-c2ccccc2)c1	TAAR1 antag 57
CCOC(=O)C1=CCN(S(=O)(=O)c2ccccc2[N+](=O)[O-])C1c1ccc(C)cc1 (stereo unspecified)	none
COc1ccc(N2CCN(c3c(S(=O)(=O)c4ccccc4)cnc4ccc(OC)cc34)CC2)cc1	none
CSC1=NSC2=NC(=O)/C(=C/c3coc4ccccc4c3=O)C(=N)N12	CHRM1 agonist 78, TAAR1 agonist 375, CHRM1 antagonist 56, TAAR1 antag 104
COc1cc(C(=O)Nc2ccc(-c3nnc(-c4ccco4)o3)cc2)cc(OC)c1OC	TAAR1 antag 52
Cn1c(CN2CCN(c3cccc(Cl)c3)CC2)nc2ccccc21	CHRM1 antagonist 26
COc1ccc(N=Nc2ccc(O)c3ncccc23)cc1	none
Cn1c(SCC(=O)N2c3ccccc3Sc3ccc(Cl)cc32)nnc1-c1ccco1	none
Cc1ccc(NC(=O)NCC2CCN(Cc3cccc(Cl)c3)CC2)cc1Cl	TAAR1 agonist 42
CC(=O)c1ccc(N2CCN(C3CCC(C(C)(C)C)CC3)CC2)cc1 (stereo unspecified)	CHRM1 antagonist 39
C=CCC[C@H](Cc1ccc(F)cc1)C(=O)OC[C@@H](C)NC(=O)[C@@H](CC=C)CC(=O)N[C@H](CO)Cc1ccccc1	TAAR1 antag 51
CCCCC(=O)Nc1ncc(S(=O)(=O)c2ccc([N+](=O)[O-])cc2)s1	CHRM1 agonist 23, TAAR1 agonist 55
CN(CC(=O)Nc1cccc(F)c1)C(=O)c1cc(-c2ccco2)nc2ccccc12	none
CN(C)CCN(C(=O)c1cccc2ccccc12)c1nc2cc3c(cc2s1)OCO3	CHRM1 antagonist 47

Source: PubChem
